Experiment [1] deals with Myotonin-protein kinase (Homo sapiens) (UniProt Q09013). Kind of experiment: Inhibition of human DMPK at 1 uM using RBER-CHKtide as substrate in presence of 33P-ATP by ProQinase assay.
Experiment [2] deals with DNA-dependent protein kinase catalytic subunit (Homo sapiens) (UniProt P78527). Kind of experiment: Inhibition of human DNPK1 at 1 uM using RBER-GSK3 as substrate in presence of 33P-ATP by ProQinase assay.
Experiment [3] has as its target Serine/threonine-protein kinase WNK2 (Homo sapiens) (UniProt Q9Y3S1). Kind of experiment: Inhibition of human WNK2 at 1 uM using RBER-CHKtide as substrate in presence of 33P-ATP by ProQinase assay.
In the next experiment the test system is U2OS. Nature of the experiment: Inhibition of PI3K in human U2OS cells expressing FLAG-tagged SGK3 assessed as reduction in AKT phosphorylation at S473 residues at 0.01 to 1 uM 1 hr by immunoblot analysis. The experiment is classed as cell-based. To be noted: dose 0.01-1 µM. In outline:
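Flp-In T-REx U2OS cells were grown in McCoy medium with 10% FBS. Expression of C-terminally FLAG-tagged full-length SGK3 was induced with 0.01 mg/ml doxycycline for 24 h. Cells were treated with inhibitor for 1 h and lysed in phosphatase-inhibitor buffer. Lysates were cleared at 16000 g for 10 min at 4°C, protein was measured by Bradford, and phosphorylation was read by immunoblot with ECL detection.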

Experiment [4] has as its target CDK2/Cyclin A2 (Homo sapiens) (UniProt P24941+P20248). Nature of the experiment: Inhibition of human CDK2/CycA2 at 1 uM using RBER-CHKtide as substrate in presence of 33P-ATP by ProQinase assay. The experiment is classed as protein-complex assay.
Experiment [5] concerns the target Serine/threonine-protein kinase BRSK1 (Homo sapiens) (UniProt Q8TDC3). Nature of the experiment: Inhibition of human BRSK1 at 1 uM using RBER-CHKtide as substrate in presence of 33P-ATP by ProQinase assay.
In experiment [6] the target is Testis-specific serine/threonine-protein kinase 2 (Homo sapiens) (UniProt Q96PF2). Nature of the experiment: Inhibition of human TSK2 at 1 uM using RBER-CHKtide as substrate in presence of 33P-ATP by ProQinase assay.
Experiment [7] deals with Serine/threonine-protein kinase PAK 2 (Homo sapiens) (UniProt Q13177). Kind of experiment: Inhibition of PAK2 (unknown origin) assessed as remaining activity at 1 uM relative to control. The gist of the method:
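Dundee panel of 140 protein kinases, tested at a single 1 μM concentration. Each assay was run in triplicate. Remaining activity is expressed relative to a control reaction without inhibitor, as mean ± S.D. Conditions for each kinase were those of the screening centre.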

Experiment [8] deals with Fibroblast growth factor receptor 1 (Homo sapiens) (UniProt P11362). Nature of the experiment: Inhibition of human FGFR1 at 1 uM using polyEy as substrate in presence of 33P-ATP by ProQinase assay.
The target of experiment [9] is Phosphatidylinositol 4-phosphate 5-kinase type-1 gamma (Homo sapiens, UniProt O60331). Nature of the experiment: Inhibition of human PIP5K1C using PI/PS as substrate by ADP-Glo assay. Background: ADP-Glo first removes unused ATP, then detects ADP through luciferase.
In experiment [10] the target is Serine/threonine-protein kinase 3 (Homo sapiens) (UniProt Q13188). Kind of experiment: Inhibition of human MST2 at 1 uM using RB-CTF as substrate in presence of 33P-ATP by ProQinase assay.
The target of experiment [11] is Focal adhesion kinase 1 (Homo sapiens) (UniProt Q05397). Nature of the experiment: Inhibition of human FAK (2 to 1052 residues) at 1 uM using polyEY as substrate in presence of 33P-ATP by ProQinase assay.
The target of experiment [12] is Mitogen-activated protein kinase kinase kinase 1 (Homo sapiens) (UniProt Q13233). Kind of experiment: Inhibition of human MAP3K1 at 1 uM using bio-4xCHKT as substrate in presence of 33P-ATP by ProQinase assay.
For experiment [13], the target named is Serine/threonine-protein kinase PAK 3 (Homo sapiens) (UniProt O75914). Kind of experiment: Inhibition of human PAK3 at 1 uM using bio-4xCHKT as substrate in presence of 33P-ATP by ProQinase assay.
Experiment [14] addresses Tyrosine-protein kinase JAK2 (Homo sapiens) (UniProt O60674). Kind of experiment: Inhibition of human JAK2 at 1 uM using poly(Ala,Glu,Lys,Tyr) as substrate in presence of 33P-ATP by ProQinase assay.
The target of experiment [15] is Insulin-like growth factor 1 receptor (Homo sapiens) (UniProt P08069). Kind of experiment: Inhibition of human IGF1R at 1 uM using polyEY as substrate in presence of 33P-ATP by ProQinase assay.
The target of experiment [16] is Myosin light chain kinase (Homo sapiens) (UniProt Q32MK0). Kind of experiment: Inhibition of human MYLK3 at 1 uM using RB-S6P as substrate in presence of 33P-ATP by ProQinase assay.
Experiment [17] addresses Vascular endothelial growth factor receptor 1 (Homo sapiens) (UniProt P17948). Nature of the experiment: Inhibition of recombinant human N-terminal GST-tagged VEGFR1 (784 to 1338 residues) expressed in baculovirus infected Sf21 cells assessed as remaining activity at 1 uM using KKKSPGEYVNIEFG as substrate incubated for 30 mins in presence of [gamma-33P]ATP by filter binding method relative to control.

The target in experiment [18] is Dual specificity mitogen-activated protein kinase kinase 1 (Homo sapiens) (UniProt Q02750). Nature of the experiment: Inhibition of human MEK1 at 1 uM using ERK2-KR as substrate in presence of 33P-ATP by ProQinase assay.
The target of experiment [19] is Protein kinase C gamma type (Homo sapiens) (UniProt P05129). Kind of experiment: Inhibition of recombinant human N-terminal GST-tagged PKCgamma (1 to 697 residues) expressed in baculovirus infected Sf21 cells assessed as remaining activity at 1 uM using Histone H1 as substrate incubated for 30 mins in presence of [gamma-33P]ATP by filter binding method relative to control.

Experiment [20] concerns the target Testis-specific serine/threonine-protein kinase 1 (Homo sapiens) (UniProt Q9BXA7). Nature of the experiment: Inhibition of recombinant human N-terminal GST-tagged TSSK1 (1 to 367 residues) expressed in Escherichia coli assessed as remaining activity at 1 uM using KKKVSRSGLYRSPSMPENLNRPR as substrate incubated for 30 mins in presence of [gamma-33P]ATP by filter binding method relative to control.

The target of experiment [21] is Protein-tyrosine kinase 6 (Homo sapiens) (UniProt Q13882). Kind of experiment: Inhibition of recombinant human N-terminal His6-tagged BRK (1 to 451 residues) expressed in baculovirus infected Sf21 cells assessed as remaining activity at 1 uM using Poly (Glu,Tyr) as substrate incubated for 30 mins in presence of [gamma-33P]ATP by filter binding method relative to control.

The target in experiment [22] is Tyrosine-protein kinase ABL1 (Homo sapiens) (UniProt P00519). Kind of experiment: Inhibition of recombinant human N-terminal GST-tagged ABL (118 to 535 residues) expressed in Escherichia coli co-expressed with His-tagged YopH assessed as remaining activity at 1 uM using EAIYAAPFAKKK as substrate incubated for 30 mins in presence of [gamma-33P]ATP by filter binding method relative to control.

Experiment [23] concerns the target Homeodomain-interacting protein kinase 2 (Homo sapiens) (UniProt Q9H2X6). Kind of experiment: Inhibition of human HIPK2 at 1 uM using RBER-CHKtide as substrate in presence of 33P-ATP by ProQinase assay.

Calls of active or inactive are those of the source. The rule behind the calls is not given here.

Chain of Protein-tyrosine kinase 6 (Homo sapiens) (Q13882 whole entry, looked up, the tested form may be a part): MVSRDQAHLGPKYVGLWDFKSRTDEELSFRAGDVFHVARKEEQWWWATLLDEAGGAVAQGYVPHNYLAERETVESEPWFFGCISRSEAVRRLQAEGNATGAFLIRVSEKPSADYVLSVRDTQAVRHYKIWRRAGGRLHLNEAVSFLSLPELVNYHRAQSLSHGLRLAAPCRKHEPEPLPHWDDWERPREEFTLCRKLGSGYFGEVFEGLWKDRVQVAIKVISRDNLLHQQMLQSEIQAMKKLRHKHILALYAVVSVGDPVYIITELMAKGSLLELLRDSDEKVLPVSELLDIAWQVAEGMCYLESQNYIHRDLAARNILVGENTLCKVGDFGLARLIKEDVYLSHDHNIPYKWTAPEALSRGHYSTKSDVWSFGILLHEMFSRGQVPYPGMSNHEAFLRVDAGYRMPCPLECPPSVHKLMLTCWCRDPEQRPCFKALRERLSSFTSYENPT
Chain of Testis-specific serine/threonine-protein kinase 2 (Homo sapiens) (Q96PF2 whole entry): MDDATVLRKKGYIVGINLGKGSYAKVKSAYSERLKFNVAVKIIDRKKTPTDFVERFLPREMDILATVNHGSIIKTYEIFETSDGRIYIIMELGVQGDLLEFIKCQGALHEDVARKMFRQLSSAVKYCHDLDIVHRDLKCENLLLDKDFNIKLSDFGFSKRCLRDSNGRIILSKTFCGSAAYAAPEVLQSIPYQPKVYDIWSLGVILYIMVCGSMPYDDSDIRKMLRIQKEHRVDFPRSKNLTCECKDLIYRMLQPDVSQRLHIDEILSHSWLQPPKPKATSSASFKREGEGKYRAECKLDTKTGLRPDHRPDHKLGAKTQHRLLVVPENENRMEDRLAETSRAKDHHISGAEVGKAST
Chain of Serine/threonine-protein kinase BRSK1 (Homo sapiens) (Q8TDC3 whole entry): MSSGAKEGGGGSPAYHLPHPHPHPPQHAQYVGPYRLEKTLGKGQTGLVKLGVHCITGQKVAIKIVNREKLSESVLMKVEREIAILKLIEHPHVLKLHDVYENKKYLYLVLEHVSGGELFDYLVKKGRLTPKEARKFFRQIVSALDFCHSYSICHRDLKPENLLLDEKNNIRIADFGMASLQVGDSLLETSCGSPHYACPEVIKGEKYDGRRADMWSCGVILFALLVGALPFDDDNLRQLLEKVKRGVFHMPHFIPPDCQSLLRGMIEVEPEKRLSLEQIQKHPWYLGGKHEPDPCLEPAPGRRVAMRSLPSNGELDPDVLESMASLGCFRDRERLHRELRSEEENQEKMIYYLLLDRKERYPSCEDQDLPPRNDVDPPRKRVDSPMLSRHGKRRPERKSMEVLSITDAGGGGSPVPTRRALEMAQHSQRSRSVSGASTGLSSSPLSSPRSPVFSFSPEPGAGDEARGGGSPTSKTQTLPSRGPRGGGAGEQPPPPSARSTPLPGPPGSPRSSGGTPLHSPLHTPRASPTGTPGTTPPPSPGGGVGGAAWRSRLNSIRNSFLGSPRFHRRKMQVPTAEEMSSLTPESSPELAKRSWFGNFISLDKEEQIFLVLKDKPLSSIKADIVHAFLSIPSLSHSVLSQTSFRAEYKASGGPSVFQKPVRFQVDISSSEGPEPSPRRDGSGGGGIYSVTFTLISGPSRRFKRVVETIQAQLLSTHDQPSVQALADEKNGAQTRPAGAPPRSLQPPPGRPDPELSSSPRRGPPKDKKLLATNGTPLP
Chain of Myotonin-protein kinase (Homo sapiens) (Q09013 whole entry): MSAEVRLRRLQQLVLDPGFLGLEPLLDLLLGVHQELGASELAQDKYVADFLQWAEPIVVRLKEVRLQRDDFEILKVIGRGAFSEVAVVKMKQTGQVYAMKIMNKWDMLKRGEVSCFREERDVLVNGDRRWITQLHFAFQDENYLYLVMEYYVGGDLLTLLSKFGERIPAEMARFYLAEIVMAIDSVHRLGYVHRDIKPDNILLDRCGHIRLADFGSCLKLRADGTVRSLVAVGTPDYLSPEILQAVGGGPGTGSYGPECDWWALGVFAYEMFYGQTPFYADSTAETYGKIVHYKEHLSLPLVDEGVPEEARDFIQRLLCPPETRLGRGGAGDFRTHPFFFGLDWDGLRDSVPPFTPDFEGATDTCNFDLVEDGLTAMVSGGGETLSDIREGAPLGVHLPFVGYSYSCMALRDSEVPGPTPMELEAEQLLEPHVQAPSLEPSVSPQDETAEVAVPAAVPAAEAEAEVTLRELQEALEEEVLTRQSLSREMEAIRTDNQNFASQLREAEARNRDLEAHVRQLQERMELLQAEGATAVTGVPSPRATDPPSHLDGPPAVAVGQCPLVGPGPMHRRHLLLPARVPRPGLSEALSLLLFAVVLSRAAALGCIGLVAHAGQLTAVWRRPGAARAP
Chain of Homeodomain-interacting protein kinase 2 (Homo sapiens) (Q9H2X6 whole entry, looked up): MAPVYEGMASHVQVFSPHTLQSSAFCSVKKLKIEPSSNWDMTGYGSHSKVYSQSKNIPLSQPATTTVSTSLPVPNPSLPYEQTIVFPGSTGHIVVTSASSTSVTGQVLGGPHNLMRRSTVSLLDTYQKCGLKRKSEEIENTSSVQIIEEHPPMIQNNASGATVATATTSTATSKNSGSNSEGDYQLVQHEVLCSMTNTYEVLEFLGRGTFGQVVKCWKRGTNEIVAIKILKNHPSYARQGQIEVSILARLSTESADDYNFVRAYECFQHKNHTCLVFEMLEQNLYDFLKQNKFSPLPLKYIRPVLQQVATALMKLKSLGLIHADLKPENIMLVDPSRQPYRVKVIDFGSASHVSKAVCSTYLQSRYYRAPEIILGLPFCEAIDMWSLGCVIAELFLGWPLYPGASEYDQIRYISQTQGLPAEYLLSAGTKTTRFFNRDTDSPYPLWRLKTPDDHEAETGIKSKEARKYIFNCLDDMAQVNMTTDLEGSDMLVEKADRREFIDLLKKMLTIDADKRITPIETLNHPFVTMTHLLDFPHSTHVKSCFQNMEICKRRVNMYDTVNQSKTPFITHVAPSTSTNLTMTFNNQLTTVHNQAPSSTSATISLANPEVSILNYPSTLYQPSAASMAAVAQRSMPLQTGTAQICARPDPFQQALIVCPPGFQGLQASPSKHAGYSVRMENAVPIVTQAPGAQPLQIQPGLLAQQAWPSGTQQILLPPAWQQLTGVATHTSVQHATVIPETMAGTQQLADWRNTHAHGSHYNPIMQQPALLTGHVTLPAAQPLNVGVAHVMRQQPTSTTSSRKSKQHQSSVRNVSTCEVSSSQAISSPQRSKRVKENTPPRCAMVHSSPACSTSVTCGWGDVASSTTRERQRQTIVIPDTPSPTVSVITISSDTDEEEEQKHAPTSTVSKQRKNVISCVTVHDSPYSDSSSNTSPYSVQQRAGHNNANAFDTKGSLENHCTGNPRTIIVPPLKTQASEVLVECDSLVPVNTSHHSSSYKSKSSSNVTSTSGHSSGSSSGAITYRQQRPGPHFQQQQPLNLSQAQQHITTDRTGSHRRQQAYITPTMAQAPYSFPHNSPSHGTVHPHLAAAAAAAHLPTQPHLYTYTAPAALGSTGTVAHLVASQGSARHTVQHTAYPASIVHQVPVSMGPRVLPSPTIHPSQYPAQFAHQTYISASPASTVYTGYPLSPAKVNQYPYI
Chain of Vascular endothelial growth factor receptor 1 (Homo sapiens) (P17948 whole entry, the tested form may be a part): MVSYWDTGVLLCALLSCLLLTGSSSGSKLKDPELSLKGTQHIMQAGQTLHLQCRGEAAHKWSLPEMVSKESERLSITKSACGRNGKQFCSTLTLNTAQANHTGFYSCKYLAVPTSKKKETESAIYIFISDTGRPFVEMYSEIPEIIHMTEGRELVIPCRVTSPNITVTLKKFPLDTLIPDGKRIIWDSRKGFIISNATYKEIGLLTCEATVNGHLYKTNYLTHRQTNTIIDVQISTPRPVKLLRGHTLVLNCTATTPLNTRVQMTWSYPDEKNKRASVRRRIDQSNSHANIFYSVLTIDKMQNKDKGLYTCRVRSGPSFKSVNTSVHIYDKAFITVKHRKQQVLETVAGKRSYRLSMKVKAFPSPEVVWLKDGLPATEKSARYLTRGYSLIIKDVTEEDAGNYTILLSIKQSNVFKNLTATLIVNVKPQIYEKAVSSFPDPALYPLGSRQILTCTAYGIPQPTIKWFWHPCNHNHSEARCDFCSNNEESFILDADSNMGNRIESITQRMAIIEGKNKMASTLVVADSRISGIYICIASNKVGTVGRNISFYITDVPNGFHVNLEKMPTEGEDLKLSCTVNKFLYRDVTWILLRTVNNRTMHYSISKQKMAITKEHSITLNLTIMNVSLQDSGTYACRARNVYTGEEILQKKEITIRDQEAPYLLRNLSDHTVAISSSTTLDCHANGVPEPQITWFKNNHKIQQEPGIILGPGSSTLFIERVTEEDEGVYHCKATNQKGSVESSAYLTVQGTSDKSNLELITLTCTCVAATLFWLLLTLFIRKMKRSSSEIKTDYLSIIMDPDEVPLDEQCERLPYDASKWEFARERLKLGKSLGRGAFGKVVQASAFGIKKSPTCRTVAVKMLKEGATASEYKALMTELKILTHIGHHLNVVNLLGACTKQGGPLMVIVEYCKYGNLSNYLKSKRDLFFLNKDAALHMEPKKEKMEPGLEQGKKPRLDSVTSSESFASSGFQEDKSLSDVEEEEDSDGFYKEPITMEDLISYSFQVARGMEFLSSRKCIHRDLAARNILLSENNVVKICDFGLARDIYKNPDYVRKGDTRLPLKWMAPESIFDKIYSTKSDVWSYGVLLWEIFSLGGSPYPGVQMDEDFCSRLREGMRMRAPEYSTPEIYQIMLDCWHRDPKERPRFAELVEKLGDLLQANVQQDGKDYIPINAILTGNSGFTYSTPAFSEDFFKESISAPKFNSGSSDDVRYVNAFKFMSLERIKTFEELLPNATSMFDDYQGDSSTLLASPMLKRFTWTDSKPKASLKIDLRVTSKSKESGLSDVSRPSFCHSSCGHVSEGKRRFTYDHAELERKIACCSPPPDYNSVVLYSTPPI

The term IC50 denotes the concentration at which inhibition is half-maximal. Higher therefore signals weaker potency. As to `CC(C)(O)CNc1ncc(-c2ccnc(Nc3ccnc(Cl)c3)n2)c(CC2CC2)n1`, the inhibition result (in [1]; in experiment [2]; in experiment [3]; in the experiment with U2OS; in experiment [4]; in [5]) was “inactive” in each case. Further, the inhibition result in experiment [6], in [8], in experiment [10], in [11], in experiment [12] and in experiment [13] was “inactive” in each case. Moreover, the inhibition result in experiment [14], in experiment [15], in [16], in [18] and in [23] was “inactive” throughout. For the same molecule, the Activity in experiment [7] worked out at 111%; in experiment [17], 113%; in experiment [19] it was 111%; in experiment [20], 118%; in experiment [21], 103%; in experiment [22], 87%. In [9], this molecule registered an IC50 of 3.37 µM.

The values above are taken from ChEMBL document CHEMBL5705899 (Biochem J, 2014).
